# Activity calls are given as the source filed them. The calls are words filed in the database; no cut-off is given here.
# Legend:
# [1] = target: Bromodomain testis-specific protein (Homo sapiens) (UniProt Q58F21); experiment: Binding affinity to human partial length BRDT bromodomain 1 (N21 to E137 residues) expressed in bacterial expression system at 1 uM by BROMOscan assay
# In short: (§1)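 BROMOscan bromodomain cross-screen run by an outside service, compound at 1 µM against 32 recombinant bromodomains. Binding given as percent of control.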
# [2] = target: Transcription initiation factor TFIID subunit 1-like (Homo sapiens) (UniProt Q8IZX4); experiment: Binding affinity to human partial length TAF1L bromodomain 2 (Q1523 to D1654 residues) expressed in bacterial expression system at 1 uM by BROMOscan assay; in short: as §1
# [3] = AUC (0 to t) in Sprague-Dawley rat at 10 mg/kg, po administered via gavage by LC-MS/MS analysis; type: ADME, organism-based; conditions: in vivo
# In short: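 Serial jugular blood samples taken at designated times and spun to plasma at 4 ℃. Plasma mixed with acetonitrile holding internal standard, then LC-MS/MS. Parameters from noncompartmental fitting.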
# [4] = Lipophilicity, log D of the compound at pH 7.4 by HPLC analysis; type: physicochemical; conditions: buffer
# [5] = target: Mitogen-activated protein kinase kinase kinase 5 (Homo sapiens) (UniProt Q99683); experiment: Inhibition of recombinant human ASK1 (649 to 946 residues) at 10 uM using myelin basic protein as substrate measured after 40 mins in presence of [gamma33P]ATP by scintillation counting method
# [6] = target: BMP-2-inducible protein kinase (Homo sapiens) (UniProt Q9NSY1); experiment: Inhibition of recombinant human BIKepsilon at 10 uM using peptide substrate measured after 120 mins in presence of [gamma33P]ATP by scintillation counting method
# [7] = target: CDC7/Cyclin B1 (Homo sapiens) (UniProt P14635+O00311); experiment: Inhibition of recombinant full-length human CDC7/cyclinB1 at 10 uM using Histone H1 as substrate measured after 120 mins in presence of [gamma33P]ATP by scintillation counting method; type: protein-complex assay
# [8] = target: CDK9/cyclin T1 (Homo sapiens) (UniProt O60563+P50750); experiment: Inhibition of recombinant full length human CDK9/cyclinT1 at 10 uM using KTFCGTPEYLAPEVRREPRILSEEEQEMFRDFDYIADWC as substrate measured after 40 mins in presence of [gamma33P]ATP by scintillation counting method; type: protein-complex assay
# [9] = target: CDK12/Cyclin K (Homo sapiens) (UniProt O75909+Q9NYV4); experiment: Inhibition of recombinant full length human CDK12/cyclinK at 10 uM using RSRSRSRSRSRSRSR as substrate measured after 120 mins in presence of [gamma33P]ATP by scintillation counting method; type: protein-complex assay
# Chain of CDK12/Cyclin K (Homo sapiens) (O75909 whole entry, looked up, the tested form may be a part, canonical isoform): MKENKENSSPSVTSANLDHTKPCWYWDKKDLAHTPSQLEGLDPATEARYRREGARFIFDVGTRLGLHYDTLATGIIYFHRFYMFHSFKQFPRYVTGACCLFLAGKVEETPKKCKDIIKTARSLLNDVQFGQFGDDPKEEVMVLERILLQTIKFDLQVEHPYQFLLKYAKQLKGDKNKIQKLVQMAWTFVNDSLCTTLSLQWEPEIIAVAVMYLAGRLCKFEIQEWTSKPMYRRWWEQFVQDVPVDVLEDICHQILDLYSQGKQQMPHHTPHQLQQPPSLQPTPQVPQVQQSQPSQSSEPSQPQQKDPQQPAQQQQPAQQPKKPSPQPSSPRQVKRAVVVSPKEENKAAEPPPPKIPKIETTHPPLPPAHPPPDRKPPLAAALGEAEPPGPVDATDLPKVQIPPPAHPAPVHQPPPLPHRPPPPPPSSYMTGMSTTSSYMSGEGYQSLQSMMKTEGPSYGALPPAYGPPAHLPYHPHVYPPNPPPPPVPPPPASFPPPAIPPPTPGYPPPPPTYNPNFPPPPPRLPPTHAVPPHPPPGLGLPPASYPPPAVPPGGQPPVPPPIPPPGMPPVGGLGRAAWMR
# Chain of CDK12/Cyclin K (Homo sapiens) (Q9NYV4 whole entry, looked up, the tested form may be a part, canonical isoform): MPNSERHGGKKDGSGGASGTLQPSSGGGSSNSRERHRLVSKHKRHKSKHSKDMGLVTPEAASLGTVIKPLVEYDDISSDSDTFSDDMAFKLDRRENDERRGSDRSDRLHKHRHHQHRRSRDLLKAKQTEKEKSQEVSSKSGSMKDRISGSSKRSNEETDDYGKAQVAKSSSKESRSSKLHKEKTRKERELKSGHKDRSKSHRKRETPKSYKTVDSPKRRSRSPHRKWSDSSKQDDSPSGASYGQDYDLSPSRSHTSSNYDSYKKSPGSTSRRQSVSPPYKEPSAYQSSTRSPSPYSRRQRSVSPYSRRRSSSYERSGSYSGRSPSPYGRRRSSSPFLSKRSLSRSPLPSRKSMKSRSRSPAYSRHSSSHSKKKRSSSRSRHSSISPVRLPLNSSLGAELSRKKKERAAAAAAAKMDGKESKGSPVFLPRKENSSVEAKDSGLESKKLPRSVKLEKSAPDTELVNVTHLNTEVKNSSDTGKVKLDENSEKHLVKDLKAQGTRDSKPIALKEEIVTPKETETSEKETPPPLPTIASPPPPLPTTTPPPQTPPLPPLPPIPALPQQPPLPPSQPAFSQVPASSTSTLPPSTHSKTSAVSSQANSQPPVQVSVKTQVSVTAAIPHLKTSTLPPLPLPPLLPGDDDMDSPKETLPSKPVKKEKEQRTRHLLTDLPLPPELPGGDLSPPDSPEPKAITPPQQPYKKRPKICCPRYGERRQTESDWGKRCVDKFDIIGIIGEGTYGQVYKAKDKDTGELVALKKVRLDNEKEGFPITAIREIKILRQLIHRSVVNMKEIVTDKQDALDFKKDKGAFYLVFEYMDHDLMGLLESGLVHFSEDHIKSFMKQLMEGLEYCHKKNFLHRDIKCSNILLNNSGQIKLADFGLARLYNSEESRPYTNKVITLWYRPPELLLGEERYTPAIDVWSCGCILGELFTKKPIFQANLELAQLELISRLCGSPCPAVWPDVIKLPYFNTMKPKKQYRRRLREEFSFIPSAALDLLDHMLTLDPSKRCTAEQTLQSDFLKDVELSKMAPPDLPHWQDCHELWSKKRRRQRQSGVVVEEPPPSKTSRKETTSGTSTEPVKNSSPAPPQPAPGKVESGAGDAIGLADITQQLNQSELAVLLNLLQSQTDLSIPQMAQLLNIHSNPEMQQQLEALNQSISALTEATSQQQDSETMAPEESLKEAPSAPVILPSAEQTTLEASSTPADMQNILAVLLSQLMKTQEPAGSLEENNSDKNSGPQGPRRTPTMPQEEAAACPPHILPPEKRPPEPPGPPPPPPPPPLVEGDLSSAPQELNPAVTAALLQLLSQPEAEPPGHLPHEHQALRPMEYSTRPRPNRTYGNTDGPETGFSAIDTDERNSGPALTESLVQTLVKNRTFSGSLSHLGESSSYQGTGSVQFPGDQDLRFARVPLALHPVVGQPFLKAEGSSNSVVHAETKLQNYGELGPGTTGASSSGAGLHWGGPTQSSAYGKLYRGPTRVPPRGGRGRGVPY
# [10] = target: Casein kinase I isoform delta (Homo sapiens) (UniProt P48730); experiment: Inhibition of recombinant human CK1delta (1 to 294 residues) at 10 uM using KRRRALS(p)VASLPGL as substrate measured after 40 mins in presence of [gamma33P]ATP by scintillation counting method
# [11] = target: Myotonin-protein kinase (Homo sapiens) (UniProt Q09013); experiment: Inhibition of recombinant human DMPK (1 to 549 residues) at 10 uM using KKSRGDYMTMQIG as substrate measured after 40 mins in presence of [gamma33P]ATP by scintillation counting method
# [12] = target: Ephrin type-B receptor 3 (Homo sapiens) (UniProt P54753); experiment: Inhibition of recombinant human EphB3 (599 to 920 residues) at 10 uM using poly (Glu, Tyr) 4:1 as substrate measured after 40 mins in presence of [gamma33P]ATP by scintillation counting method
# [13] = target: Mitogen-activated protein kinase kinase kinase kinase 1 (Homo sapiens) (UniProt Q92918); experiment: Inhibition of recombinant human HPK1 (1 to 346 residues) at 10 uM using myelin basic protein as substrate measured after 40 mins in presence of [gamma33P]ATP by scintillation counting method
# [14] = target: Tyrosine-protein kinase JAK3 (Homo sapiens) (UniProt P52333); experiment: Inhibition of recombinant human JAK3 (781 to end residues) at 10 uM using GGEEEEYFELVKKKK as substrate measured after 40 mins in presence of [gamma33P]ATP by scintillation counting method
# [15] = target: Mitogen-activated protein kinase 8 (Homo sapiens) (UniProt P45983); experiment: Inhibition of recombinant full-length human JNK1alpha1 at 10 uM using ATF2 as substrate measured after 40 mins in presence of [gamma33P]ATP by scintillation counting method
# Chain of Mitogen-activated protein kinase 8 (Homo sapiens) (P45983 whole entry): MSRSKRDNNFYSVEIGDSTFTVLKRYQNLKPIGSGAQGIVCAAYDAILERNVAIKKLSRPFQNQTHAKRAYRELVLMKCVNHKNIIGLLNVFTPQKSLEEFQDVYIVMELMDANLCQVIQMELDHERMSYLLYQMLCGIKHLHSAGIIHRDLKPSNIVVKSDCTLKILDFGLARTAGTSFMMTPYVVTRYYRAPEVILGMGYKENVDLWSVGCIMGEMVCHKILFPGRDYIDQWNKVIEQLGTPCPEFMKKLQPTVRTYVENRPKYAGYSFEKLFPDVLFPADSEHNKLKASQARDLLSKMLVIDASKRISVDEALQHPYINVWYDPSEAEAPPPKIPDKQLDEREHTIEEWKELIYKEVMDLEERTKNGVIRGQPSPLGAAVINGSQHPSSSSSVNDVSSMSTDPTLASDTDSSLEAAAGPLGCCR
# [16] = target: Tyrosine-protein kinase Lck (Homo sapiens) (UniProt P06239); experiment: Inhibition of recombinant full-length human Lck at 10 uM using KVEKIGEGTYGVV as substrate measured after 40 mins in presence of [gamma33P]ATP by scintillation counting method
# Chain of Tyrosine-protein kinase Lck (Homo sapiens) (P06239 2-509 limits assumed): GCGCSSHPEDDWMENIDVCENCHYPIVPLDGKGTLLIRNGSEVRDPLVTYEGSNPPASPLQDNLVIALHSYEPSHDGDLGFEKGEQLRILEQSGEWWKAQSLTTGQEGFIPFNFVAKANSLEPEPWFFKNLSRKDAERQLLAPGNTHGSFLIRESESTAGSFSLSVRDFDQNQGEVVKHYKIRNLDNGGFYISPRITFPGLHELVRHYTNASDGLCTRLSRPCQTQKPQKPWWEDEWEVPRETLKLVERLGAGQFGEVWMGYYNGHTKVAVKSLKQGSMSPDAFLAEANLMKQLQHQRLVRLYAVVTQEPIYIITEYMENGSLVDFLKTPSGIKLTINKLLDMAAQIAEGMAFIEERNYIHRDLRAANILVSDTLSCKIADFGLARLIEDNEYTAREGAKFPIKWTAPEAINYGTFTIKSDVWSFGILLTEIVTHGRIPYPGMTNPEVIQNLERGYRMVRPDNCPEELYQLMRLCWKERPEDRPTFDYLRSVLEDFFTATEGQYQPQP
# [17] = species: Homo sapiens; experiment: Inhibition of recombinant human Mer H628Q/R794A mutant (557 to 882 residues) at 10 uM using GGMEDIYFEFMGGKKK as substrate measured after 40 mins in presence of [gamma33P]ATP by scintillation counting method
# [18] = target: Serine/threonine-protein kinase Nek6 (Homo sapiens) (UniProt Q9HC98); experiment: Inhibition of recombinant human NEK6 (2 to end residues) at 10 uM using FLAKSFGSPNRAYKK as substrate measured after 40 mins in presence of [gamma33P]ATP by scintillation counting method
# [19] = tested on: Platelet-derived growth factor receptor alpha (Homo sapiens), P16234 [D842V]; experiment: Inhibition of recombinant human PDGFRalpha D842V mutant (550 to end residues) at 10 uM using GGMEDIYFEFMGGKKK as substrate measured after 40 mins in presence of [gamma33P]ATP by scintillation counting method
# Chain of Platelet-derived growth factor receptor alpha (Homo sapiens), P16234 [D842V] (P16234 whole entry D842V): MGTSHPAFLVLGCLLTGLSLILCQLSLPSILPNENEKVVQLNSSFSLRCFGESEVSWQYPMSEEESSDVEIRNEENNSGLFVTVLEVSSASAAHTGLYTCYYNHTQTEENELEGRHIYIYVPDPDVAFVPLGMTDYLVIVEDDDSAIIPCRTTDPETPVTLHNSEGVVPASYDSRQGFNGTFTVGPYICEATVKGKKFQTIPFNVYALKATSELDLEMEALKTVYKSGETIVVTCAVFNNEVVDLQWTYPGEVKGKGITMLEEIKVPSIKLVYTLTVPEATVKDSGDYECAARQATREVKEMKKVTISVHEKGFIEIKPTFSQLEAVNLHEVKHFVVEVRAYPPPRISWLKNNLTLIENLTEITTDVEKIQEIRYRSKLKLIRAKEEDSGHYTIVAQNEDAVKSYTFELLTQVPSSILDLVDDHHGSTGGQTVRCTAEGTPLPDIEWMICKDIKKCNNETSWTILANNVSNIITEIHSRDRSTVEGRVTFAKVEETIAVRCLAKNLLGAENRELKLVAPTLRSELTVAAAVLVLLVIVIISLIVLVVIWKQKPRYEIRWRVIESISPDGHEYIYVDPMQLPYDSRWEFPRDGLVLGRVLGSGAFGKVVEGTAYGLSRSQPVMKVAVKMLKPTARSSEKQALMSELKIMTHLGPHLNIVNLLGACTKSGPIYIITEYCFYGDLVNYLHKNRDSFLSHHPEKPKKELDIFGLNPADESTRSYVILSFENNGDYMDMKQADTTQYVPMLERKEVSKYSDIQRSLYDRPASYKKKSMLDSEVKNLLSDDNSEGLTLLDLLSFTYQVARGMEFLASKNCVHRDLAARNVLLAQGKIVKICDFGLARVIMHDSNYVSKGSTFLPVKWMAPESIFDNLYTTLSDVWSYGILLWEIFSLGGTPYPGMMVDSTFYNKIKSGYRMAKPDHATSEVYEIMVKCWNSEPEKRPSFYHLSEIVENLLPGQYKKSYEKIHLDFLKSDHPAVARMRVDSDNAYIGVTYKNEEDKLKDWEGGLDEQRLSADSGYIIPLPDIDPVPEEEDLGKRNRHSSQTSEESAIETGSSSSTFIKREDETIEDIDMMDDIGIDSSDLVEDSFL
# [20] = target: Serine/threonine-protein kinase pim-2 (Homo sapiens) (UniProt Q9P1W9); experiment: Inhibition of recombinant human Pim2 (2 to end residues) at 10 uM using RSRHSSYPAGT as substrate measured after 40 mins in presence of [gamma33P]ATP by scintillation counting method
# Chain of Serine/threonine-protein kinase pim-2 (Homo sapiens) (Q9P1W9 whole entry, looked up, the tested form may be a part): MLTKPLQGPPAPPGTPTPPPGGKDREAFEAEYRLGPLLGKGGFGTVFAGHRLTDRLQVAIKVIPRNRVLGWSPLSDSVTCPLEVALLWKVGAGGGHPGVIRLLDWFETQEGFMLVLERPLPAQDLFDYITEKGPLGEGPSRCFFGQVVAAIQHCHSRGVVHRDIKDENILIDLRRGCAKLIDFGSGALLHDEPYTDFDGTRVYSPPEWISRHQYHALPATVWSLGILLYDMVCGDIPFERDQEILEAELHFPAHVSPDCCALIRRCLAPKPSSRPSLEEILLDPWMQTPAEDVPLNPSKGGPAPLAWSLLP
# [21] = target: Proto-oncogene tyrosine-protein kinase Src (Homo sapiens) (UniProt P12931); experiment: Inhibition of human Src (1 to 530 residues) using GGEEEEYFELVKKKK as substrate measured after 40 mins in presence of [gamma33P]ATP by scintillation counting method
# [22] = target: SRSF protein kinase 1 (Homo sapiens) (UniProt Q96SB4); experiment: Inhibition of human SRPK1 (2 to end residues) using RSRSRSRSRSRSRSR as substrate measured after 40 mins in presence of [gamma33P]ATP by scintillation counting method
# Chain of SRSF protein kinase 1 (Homo sapiens) (Q96SB4 whole entry): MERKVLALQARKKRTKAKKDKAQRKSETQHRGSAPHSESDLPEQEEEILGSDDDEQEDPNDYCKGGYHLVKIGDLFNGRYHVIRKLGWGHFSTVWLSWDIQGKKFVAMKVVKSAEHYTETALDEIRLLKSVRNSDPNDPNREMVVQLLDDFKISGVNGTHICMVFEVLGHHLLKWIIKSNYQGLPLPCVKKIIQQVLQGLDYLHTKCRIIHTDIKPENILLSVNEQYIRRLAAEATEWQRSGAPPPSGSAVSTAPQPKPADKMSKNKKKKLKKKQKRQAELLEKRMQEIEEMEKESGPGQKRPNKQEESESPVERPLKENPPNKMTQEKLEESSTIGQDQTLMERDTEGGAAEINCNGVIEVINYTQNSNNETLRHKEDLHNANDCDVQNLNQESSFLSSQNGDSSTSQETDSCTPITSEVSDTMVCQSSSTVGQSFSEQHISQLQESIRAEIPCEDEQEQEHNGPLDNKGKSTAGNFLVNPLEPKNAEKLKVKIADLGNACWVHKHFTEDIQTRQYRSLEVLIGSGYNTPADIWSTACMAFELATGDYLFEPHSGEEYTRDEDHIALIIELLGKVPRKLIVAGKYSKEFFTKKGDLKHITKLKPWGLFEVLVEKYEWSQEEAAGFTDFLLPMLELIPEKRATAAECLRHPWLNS
# In short: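 Kinase panel of 422 kinases screened by Eurofins KinaseProfiler at a single test-compound concentration of 10 µM.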
# [23] = tested on: Angiopoietin-1 receptor (Homo sapiens), Q02763 [Q939H,Q940H,Y897S]; experiment: Inhibition of human Tie2 Q939H/Q940H/Y897S mutant (771 to end residues) using EFPIYDFLPAKKK as substrate measured after 40 mins in presence of [gamma33P]ATP by scintillation counting method
structure (smiles),measurement,setting,value
CN1C[C@H](Nc2nc3cc[nH]c3c(=O)n2C)C[C@H](c2ccc3c(c2)OCCO3)C1,Activity,[1],inactive
same,Activity,[2],inactive
same,AUC(0-t),[3],2480 ng·h/mL
same,logD,[4],1.9
same,inhibition,[5],inactive
same,inhibition,[6],inactive
same,inhibition,[7],inactive
same,inhibition,[8],inactive
same,inhibition,[9],inactive
same,inhibition,[10],inactive
same,inhibition,[11],inactive
same,inhibition,[12],inactive
same,inhibition,[13],inactive
same,inhibition,[14],inactive
same,inhibition,[15],inactive
same,inhibition,[16],inactive
same,inhibition,[17],inactive
same,inhibition,[18],inactive
same,inhibition,[19],inactive
same,inhibition,[20],inactive
same,inhibition,[21],inactive
same,inhibition,[22],inactive
same,inhibition,[23],inactive
